Among the data in ChEMBL document CHEMBL1158500, “Synthesis and biological evaluation of new potential inhibitors of N-acylethanolamine hydrolyzing acid amidase” (Bioorg Med Chem Lett, 2010) are IC50, inhibition and Activity values, retold here.

For experiment [1], the target named is T1, N-acylethanolamine-hydrolyzing acid amidase (Homo sapiens, UniProt Q02083).
T1 sequence (Q02083 whole entry): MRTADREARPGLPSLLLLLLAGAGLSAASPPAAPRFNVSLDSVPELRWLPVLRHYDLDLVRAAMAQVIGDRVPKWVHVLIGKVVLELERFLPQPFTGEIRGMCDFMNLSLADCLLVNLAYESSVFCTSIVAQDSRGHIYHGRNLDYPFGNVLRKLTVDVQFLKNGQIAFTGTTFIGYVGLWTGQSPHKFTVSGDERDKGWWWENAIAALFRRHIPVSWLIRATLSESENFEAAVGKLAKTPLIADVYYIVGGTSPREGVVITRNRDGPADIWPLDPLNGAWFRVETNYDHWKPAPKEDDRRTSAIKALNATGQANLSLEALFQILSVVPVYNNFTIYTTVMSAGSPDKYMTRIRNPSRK
Description: Inhibition of NAAA.

Experiment [2] has as its target T2, N-acylethanolamine-hydrolyzing acid amidase (Homo sapiens) (UniProt Q02083).
T2 sequence (whole entry): T1 sequence (Q02083 whole entry)
Description: Inhibition of human recombinant NAAA expressed in human HEK293 cells assessed as conversion of [1,2-14C]palmitoylethanolamine to [1,2-14C]ethanolamine at 50 uM by liquid scintillation counting. The format is cell-based.

Experiment [3] has as its target T1, N-acylethanolamine-hydrolyzing acid amidase. Description: Inhibition of human recombinant NAAA expressed in human HEK293 cells assessed as conversion of [1,2-14C]palmitoylethanolamine to [1,2-14C]ethanolamine by liquid scintillation counting.
The target in experiment [4] is T3, Fatty-acid amide hydrolase 1 (Homo sapiens) (UniProt O00519).
T3 sequence (whole entry): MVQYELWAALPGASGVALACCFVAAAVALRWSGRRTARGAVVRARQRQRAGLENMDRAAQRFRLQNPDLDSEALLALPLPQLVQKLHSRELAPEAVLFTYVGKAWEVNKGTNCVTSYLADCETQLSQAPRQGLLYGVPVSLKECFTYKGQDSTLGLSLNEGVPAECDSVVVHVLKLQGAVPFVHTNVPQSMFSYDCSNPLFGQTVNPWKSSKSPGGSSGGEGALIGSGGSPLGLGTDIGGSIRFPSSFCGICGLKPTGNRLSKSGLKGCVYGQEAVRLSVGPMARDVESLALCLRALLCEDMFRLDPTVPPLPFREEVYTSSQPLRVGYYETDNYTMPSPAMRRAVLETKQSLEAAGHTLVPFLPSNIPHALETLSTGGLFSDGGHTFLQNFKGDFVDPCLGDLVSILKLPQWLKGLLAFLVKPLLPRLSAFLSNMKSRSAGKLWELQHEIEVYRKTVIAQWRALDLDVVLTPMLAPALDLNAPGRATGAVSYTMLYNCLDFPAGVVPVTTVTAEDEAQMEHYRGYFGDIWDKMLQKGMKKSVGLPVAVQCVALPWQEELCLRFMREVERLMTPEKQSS
The experiment in a line: Inhibition of FAAH up to 50 uM.

Experiment [5] deals with Cannabinoid receptor 1 (Homo sapiens) (UniProt P21554). The experiment in a line: Inhibition of CB1 receptor in intact human HEK293 cells assessed as 2-arachidonoylglycerol level by LC-APCI-MS analysis. The format is cell-based. In short, it runs like this:
(§1)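 Intact HEK-NAAA cells (HEK-293 stably overexpressing human NAAA) were treated. Cellular PEA, AEA, OEA and 2-arachidonoylglycerol were quantified by isotope-dilution liquid chromatography–mass spectrometry and expressed as pmol/mg lipid.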

The target of experiment [6] is T3, Fatty-acid amide hydrolase 1 (Homo sapiens). The experiment in a line: Inhibition of FAAH in human intact HEK293 assessed as anandamide level by LC-APCI-MS analysis. The class given is cell-based. In a few lines: as §1
The target of experiment [7] is Transient receptor potential cation channel subfamily V member 1 (Homo sapiens) (UniProt Q8NER1). Description: Inhibition of human TRPV1 expressed in HEK293 cells up to 50 uM. The class given is cell-based.
Experiment [8] deals with T2, N-acylethanolamine-hydrolyzing acid amidase (Homo sapiens). Description: Competitive inhibition of human recombinant NAAA expressed in human HEK293 cells assessed as conversion of [1,2-14C]palmitoylethanolamine to [1,2-14C]ethanolamine by Lineweaver-Burke plot analysis. The format is cell-based.
Experiment [9] addresses Peroxisome proliferator-activated receptor (Homo sapiens) (UniProt P37231+Q07869+Q03181). The experiment in a line: Inhibition of PPAR in intact human HEK293 cells assessed as N-oleoylethanolamine level by LC-APCI-MS analysis. The format is cell-based. In short, it runs like this:
as §1

In experiment [10] the target is Cannabinoid receptor 1 (Homo sapiens) (UniProt P21554). Description: Displacement of [3H]CP-55940 from human recombinant CB1 receptor expressed in HEK293 cells up to 50 uM after 90 mins. The class given is cell-based. A general note: In a radioligand displacement assay an active substance lowers the binding of a labelled ligand.
Experiment [11] has as its target T2, N-acylethanolamine-hydrolyzing acid amidase (Homo sapiens). The experiment in a line: Inhibition of NAAH in human intact HEK293 assessed as N-palmitoylethanolamine level by LC-APCI-MS analysis. The format is cell-based. In a few lines:
as §1

For experiment [12], the target named is Cannabinoid receptor 2 (Homo sapiens) (UniProt P34972). Description: Displacement of [3H]CP-55940 from human recombinant CB2 receptor expressed in HEK293 cells up to 50 uM after 90 mins. The format is cell-based.

Calls of active or inactive are those of the source. No cut-off for these calls is given here.

Broadly, the IC50 is the concentration at which inhibition is half-maximal. For orientation: inhibition means the drop in the measured response relative to a control, in per cent.

In turn, `CCCCCCCCCCCCCCCNC(=O)CCO` gave an IC50 in experiment [1] of 32 µM.
As for `CCCCCCCCCCCCCCCCOC(=O)C1CCCC1`, the inhibition in [2] was determined as 17%.
Same read-out and setting: under `CCCCCCCCCCCCCCCC(=O)Nc1ccc(OC)cc1` stands “inactive”.
Consider `CCCCCCCCCCCCCCCNC(=O)C1CCCCC1` [CYCLOHEXANECARBOXYLIC ACID PENTADECYLAMIDE], for which the IC50 in [3] amounted to 17 µM.
`CCCCCCCCCCCCCCCC(=O)NN1CCN(c2ccc(Cl)cc2)CC1`: the inhibition entry in experiment [2] was “inactive”.
Consider `CCCCCCCCCCCCCCCC(=O)NCCc1cc(OC)cc(OC)c1`, for which the inhibition entry in [2] was “inactive”.
Consider `CCCCCCCCCCCCCCC(=O)OC1CCCCC1`, for which, in experiment [2], the inhibition is 28%.
In the case of `CCCCCCCCCCCCCCCCOC(=O)Nc1ccc(OC)cc1`, the inhibition entry in experiment [2] was “inactive”.
Turning to `CCCCCCCCCCCCCCCCOC(=O)c1ccc([N+](=O)[O-])cc1`, the inhibition in experiment [2] is 26%.
On to `CCCCCCCCCCCCCCCC(=O)NN1CCN(c2cc(C)ccc2C)CC1`, for which the inhibition entry in experiment [2] was “inactive”.
Take `CCCCCCCCCCCCCCCCOC(=O)c1ccc(OC)cc1`: the inhibition entry in [2] is “inactive”.
On the same count and under the same terms, under `CCCCCCCCCCCCCCCCNC(=O)C1CCCC1` stands 8%; under `CCCCCCCCCCCCCCCC(=O)Oc1ccc(OC)cc1`, “inactive”; under `CCCCCCCCCCCCCCC(=O)OC1CCCC1`, 25%.
Regarding `CCCCCCCCCCCCCCCCOC(=O)NC1CCCCC1`, the inhibition result in [2] was “inactive”.
As to `CCCCCCCCCCCCCCCC(=O)NN1CCN(c2ccc(C)c(C)c2)CC1`, the inhibition entry in experiment [2] is “inactive”.
The same measure, in the same setting: the same measure for `CCCCCCCCCCCCCCCCC(=O)OC1CCCCC1`: “inactive”; for `CCCCCCCCCCCCCCCC(=O)Nc1ccc([N+](=O)[O-])cc1`: 15%; for `CCCCCCCCCCCCCCCC(=O)NN1CCN(c2ccc(F)cc2)CC1`: “inactive”.
`CCCCCCCCCCCCCCCCNC(=O)c1ccc(OC)cc1`: in experiment [2], the inhibition result was “inactive”.
Take `CCCCCCCCCCCCCCCC(=O)NCCc1ccc(OC)cc1`: the inhibition result in experiment [2] is “inactive”.
Turning to `CCCCCCCCCCCCCCCCOC(=O)CC` [HEXADECYLPROPIONATE], half-maximal inhibition in [1] (IC50) required 54 µM.
Regarding `CCCCCCCCCCCCCCCNC(=O)c1ccccc1`, 8.3 µM corresponded to half-maximal inhibition in [1] (IC50).
Turning to `CCCCCCCCCCCCCCCC(=O)OC1CCCC1` [CYCLOPENTYL PALMITATE], the outcome in [4], in experiment [5], in experiment [6], in experiment [7], in experiment [9] and in experiment [10] was inactive. For the same molecule, the result in [12] was inactive. The outcome in experiment [8] and in experiment [11] was Active. Also, the IC50 in [3] amounted to 10 µM. In addition, the inhibition in experiment [2] is 85%.
Consider `CCCCCCCCCCCCCCCCNC(=O)c1ccc([N+](=O)[O-])cc1`, for which the inhibition in experiment [2] is 4%.
On to `CCCCCCCCCCCCCCC(=O)OC1CCC1`, for which the inhibition in experiment [2] is 29%.
As to `CCCCCCCCCCCCCCCC(=O)OC1CCC1`, the inhibition in experiment [2] turned out to be 41%.
Regarding `CCCCCCCCCCCCCCCC(=O)OC1CCCCC1`, in [2], the inhibition amounted to 18%.
Same read-out and setting: the same measure for `CCCCCCCCCCCCCCCC(=O)NC1CCN(Cc2ccccc2)CC1`: “inactive”; for `CCCCCCCCCCCCCCCCC(=O)OC1CCCC1`: “inactive”.
Turning to `CCCCCCCCCCCCCCCCC(=O)OC1CCC1`, in experiment [2], the inhibition entry is “inactive”.
